# Screening data as filed in PubChem BioAssay.
# Rows were chosen to be rich in hits. Some 1.1% of all compounds tested hit in one or more screens of this group.
# SR-BI HDL uptake – blocks mouse SR-BI lipid uptake from DiI-HDL; Q61009; ldlA[mSR-BI] CHO cells, DiI-HDL uptake fluorescence, 3 h; inhibition, % at 12.5 µM; hit rate 0.96% among 320,000; AID 488896;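 active = mean replicate inhibition of at least 70% and a set share of replicates each scoring 70 or more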;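 note: 0% = median of neutral control wells and 100% = median of positive control wells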
# GSK3A inh – human GSK-3 alpha kinase inhibition | hit rate 0.1% among 320,000 | P49840 | ADP-Glo luminescence, 60 min | inhibition, % at 10 µM;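 active = more than half of replicates show inhibition above 20%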;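 note: GST-tagged GSK-3 alpha with peptide substrate and 25 µM ATP; 0% = DMSO neutral wells and 100% = GW8510 positive control wells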
# SR-BI uptake up – enhances SR-BI lipid uptake from DiI-HDL. CHO ldlA[mSR-BI] cells, DiI-HDL uptake fluorescence, 3 h; 100 = double the neutral-control signal. activation, % at 12.5 µM. hit rate 0.096% among 320,000;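 active = mean replicate activation of at least 60% and every replicate at or above 60%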;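 note: 0% = median plate neutral-control signal and 100% = twice that signal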
#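 Test system: SR-BI-overexpressing, LDLR-lacking CHO cells. Measured by: DiI fluorescence, bottom read. Medium: Ham's F12 with 0.5% BSA, HEPES 25 mM, pH 7.4. Timing: 3 h uptake period with compound, 37 °C.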
# CDK5 p35 inh – CDK5/p35 (human) kinase inhibition; Q00535+Q15078; Recombinant CDK5/p35, ADP-Glo luminescence, 60 min; inhibition, % at 10 µM; hit rate 0.01% among 330,000;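 active = highest replicate inhibition of at least 50% and at least 75% of replicates reaching 50%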;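 note: plate controls were DMSO neutral control for no effect and GW8510 at 10 µM for full effect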
# GSK3B inh – inhibitors of human GSK3beta kinase; GST-GSK3beta kinase, ADP-Glo luminescence, 60 min; active compounds read low; hit rate 0.038% among 300,000; P49841; activity score (negative = inhibition), % at 10 µM;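 active = more than half of replicate wells score below -50%, meaning over 50% inhibition versus plate controls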;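 note: 0% = median DMSO wells and -100% = median GW8510 positive control wells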
# Target sequence (P49841 whole entry, looked up): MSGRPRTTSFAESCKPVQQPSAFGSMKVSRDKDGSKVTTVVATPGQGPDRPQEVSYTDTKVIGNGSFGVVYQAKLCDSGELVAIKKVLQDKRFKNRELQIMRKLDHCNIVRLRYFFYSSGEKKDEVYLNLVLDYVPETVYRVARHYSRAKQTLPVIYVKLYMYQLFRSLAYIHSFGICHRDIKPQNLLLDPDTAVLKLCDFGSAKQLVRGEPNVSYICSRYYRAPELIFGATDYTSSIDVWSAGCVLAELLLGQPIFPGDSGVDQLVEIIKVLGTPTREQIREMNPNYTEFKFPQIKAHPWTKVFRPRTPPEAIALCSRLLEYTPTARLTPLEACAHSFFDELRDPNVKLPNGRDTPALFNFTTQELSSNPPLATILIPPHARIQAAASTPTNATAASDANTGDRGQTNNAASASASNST
#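 test system = GST-tagged human GSK3beta kinase, cell-free | reagent = 25 µM ATP with peptide substrate | dosing = one dose of 10 µM per compound | schedule = 60 min reaction, RT | detection = luminescent ADP-Glo measurement of ADP formed | control set = DMSO neutral wells and GW8510 at 20 µM as positive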
# An asterisk follows results filed as active; u = inconclusive; x = no result given; ! = a repeat was not active.
SMILES,SR-BI HDL uptake,GSK3A inh,SR-BI uptake up,CDK5 p35 inh,GSK3B inh
Cn1c(=O)[nH]c(=O)c2c1nc(N1CCN(c3ccccc3)CC1)n2CCSc1ncccn1,-71,-2,71*,0,1
S=C(NNc1ccnc2cc(Cl)ccc12)Nc1ccccc1Cl,89*,-1,-89,6,1
CCOC(=O)c1c(NC(=O)c2c(-c3ccccc3)noc2C)sc(C)c1-c1ccccc1,75*,0,-75,-2,0
CCn1c(SCC(=O)NC(=O)c2ccccc2OC)nc2ccccc21,-61,-1,x,-1,5
CC(C)CC(=O)Nc1ccc(S(=O)(=O)Nc2nccs2)cc1,-65,0,65*,0,6
CCOc1ccc(NC(=O)CCSc2nc3c(c(CC)c2C#N)C(=O)CC(C)(C)C3)cc1,0,-1,0,-1,2
CCn1c(C)c(C)c2cc(C(=O)Nc3cccc(Cl)c3)ccc21,101*,7,-101,0,-1
O=C(c1oc2ccccc2c1N1CCCCC1)N1CCCCC1,78*,-3,-78,-1,-4
O=c1cc(CN2CCN(c3ccc(F)cc3)CC2)c2cc3c(cc2o1)CCCC3,71*,0,-71,0,-1
COCc1cc(N2CCN(c3ccccc3F)CC2)nc(-c2ccccc2)n1,80*,3,-80,1,-4
Cn1c(C(=O)N2CCN(Cc3ccc4c(c3)OCO4)CC2)cc2sccc21,-18,-6,18,-2,2
COc1cccc(-c2nc(CS(=O)(=O)CC(=O)N3CCN(C4CCCCC4)CC3)c(C)o2)c1,75*,-1,-75,-1,0
COc1cc2c(cc1NC(=O)CN(C)Cc1cccc(OC)c1OC)oc1ccccc12,46,-3,-46,0,2
N#Cc1ccc(COC(=O)c2ccccn2)cc1,x,3,x,x,1
Cc1ccc(-c2cc(C(=O)Nc3c(C)n(C)n(-c4ccccc4)c3=O)c3ccccc3n2)cc1,74*,-4,-74,0,x
Cc1cc(/C=C2\NC(=S)N(C)C2=O)ccc1N1CCCC1,48,-2,-48,-1,-1
CCOC(=O)c1cc(CC)sc1NC(=O)c1cc(OCC)c(OCC)c(OCC)c1,58,x,-58,3,10
N#Cc1sc2nc(-c3cccs3)cc(-c3ccccc3)c2c1N,84*,-4,-84,-1,1
CCN(CC)C(=O)C(=O)Nc1ccc(OC)c(Cl)c1,5,-2,-5,1,1
COc1ccc(C(C)(C)C)cc1NC(=O)COC(=O)C1=NNC(=O)CC1,-4,2,4,0,x
CCOc1ccc(NC(=O)CN(C)C(=O)c2ccc(N3CCOCC3)c([N+](=O)[O-])c2)cc1OCC,51,-1,-51,1,1
COc1ccc(S(=O)(=O)N2CCOCC2)cc1NC(=O)C1CC1,3,-2,-3,1,x
COc1cccc(N(CC(=O)NC2CCCCC2)C(=O)CCCC(=O)Nc2ccccn2)c1,21,2,-21,0,3
O=C(Nc1cccc(C(F)(F)F)c1)Nc1ccc(N2CCCC2)c(S(=O)(=O)Nc2ccccc2Cl)c1,91*,1,-91,0,6
CN(C)S(=O)(=O)c1ccc(Cl)c(C(=O)OCC(=O)NC(=O)c2cccn2C)c1,72*,2,-72,-8,0
SMILES,SR-BI HDL uptake,GSK3A inh,SR-BI uptake up,CDK5 p35 inh,GSK3B inh
CC(Sc1nc(-c2ccccc2)cc(C(F)(F)F)n1)C(=O)NCCN1CCOCC1 (configuration not stated),73*,-5,-73,2,3
COc1ccccc1CNC(=O)C1CCN(C(=O)NC2CCCCC2)CC1,1,-3,-1,-2,0
COc1ccccc1C(=O)COC(=O)c1cccc(-n2cnnn2)c1,16,1,-16,0,x
O=C(CSc1ccc2nnc(-c3cccs3)n2n1)N1CCCC1,-16,0,16,0,-6
O=C(CNC(=O)c1ccc(Br)o1)NNC(=O)c1ccccc1O,47,1,-47,-3,x
CC(=O)Nc1sc(N/N=C/c2ccccc2)nc1-c1ccc(C)cc1,x,-1,x,1,2
O=C(Nc1cccc(C(=O)N2CCOCC2)c1)c1ccccc1Cl,-23,-2,23,-1,-2
O=[N+]([O-])c1ccc(N/N=C/c2c[nH]c3ccccc23)c(S(=O)(=O)Nc2ccc(Cl)cc2)c1,94*,0,-94,1,-3
Cc1ccc(S(=O)(=O)NC2=C(N3CCN(c4ccccc4F)CC3)C(=O)c3ccccc3C2=O)cc1,97*!,1,-68,0,-1
Cc1ccccc1NS(=O)(=O)c1ccc(C(=O)NNC(=O)c2ccccc2O)cc1,84*,-3,-84,0,3
COc1cccc(/C=N/NC(=O)c2ccc(=O)[nH]n2)c1O,x,-3,x,-1,0
c1ccc(CN(CCN2CCOCC2)Cc2ccccc2)cc1,6,x,-6,0,x
Cc1cccc(C(=O)N2CCc3cc(-c4nc(NC(=O)CN5CCCC5)sc4C)ccc32)c1,x,-2,x,-1,-1
Cc1[nH]c(C(=O)N/N=C/c2ccc(C(=O)O)cc2)c(C)c1C(=O)N/N=C/c1ccc(C(=O)O)cc1,-19,-2,19,-1,3
COc1ccc([C@@H]2CC=C(C(=O)O)[C@H](c3cccc(Cl)c3)N2S(=O)(=O)c2ccccc2C)cc1,6,-3,-6,-1,x
Cc1ccc2nc(-c3ccc(O)cc3)oc2c1,14,14,-14,-1,x
Cc1nnc(NC(=O)CSc2nnc(CNC(=O)c3ccc(S(=O)(=O)N(C)C)cc3)o2)s1,9,0,-9,-1,2
Cc1ccc(NC2=CC(=O)C(=O)c3ccccc32)cc1,20,1,-20,3,3
CC(C)(C)C(=O)Nc1ccc(C(=O)N/N=C/c2ccccc2OC(=O)c2ccccc2)cc1,122*,-3,-122,-1,2
CCSc1ccc2nnc(-c3cccs3)n2n1,-9,44,9,2,-53*
Cc1cccc(C(=O)Oc2ccccc2/C=N/NC(=O)c2ccc(NC(=O)C(C)(C)C)cc2)c1,87*,0,-87,0,-1
O=C(/C=C/NNC(=O)c1ccccc1)c1ccccc1,u,0,-71,-1,1
CC1=C(C(=O)OCc2ccccc2)C(/C=C/c2ccccc2)NC(=S)N1 (configuration not stated),74*,1,-74,0,1
COc1ccc(C(=O)Nc2ccc(Nc3ccccc3)cc2)cc1Br,98*,-1,-98,3,0
